According to ChEMBL document CHEMBL1681691, “Synthesis and biological activity of amino acid conjugates of abscisic acid” (Bioorg Med Chem, 2011):
Active and inactive are the calls of the source. No cut-off for these calls is given here.

Columns and labels:
Oryza sativa [1] = test: Inhibition of seedling elongation in Oryza sativa after 7 days
[2] = target: T1, IAA-amino acid hydrolase ILR1-like 4 (Arabidopsis thaliana) (UniProt O04373); test: Activity at GST-tagged IAR3 of Arabidopsis thaliana assessed as ABA release per mg of protein after 7 hrs by HPLC
T1 sequence (whole entry): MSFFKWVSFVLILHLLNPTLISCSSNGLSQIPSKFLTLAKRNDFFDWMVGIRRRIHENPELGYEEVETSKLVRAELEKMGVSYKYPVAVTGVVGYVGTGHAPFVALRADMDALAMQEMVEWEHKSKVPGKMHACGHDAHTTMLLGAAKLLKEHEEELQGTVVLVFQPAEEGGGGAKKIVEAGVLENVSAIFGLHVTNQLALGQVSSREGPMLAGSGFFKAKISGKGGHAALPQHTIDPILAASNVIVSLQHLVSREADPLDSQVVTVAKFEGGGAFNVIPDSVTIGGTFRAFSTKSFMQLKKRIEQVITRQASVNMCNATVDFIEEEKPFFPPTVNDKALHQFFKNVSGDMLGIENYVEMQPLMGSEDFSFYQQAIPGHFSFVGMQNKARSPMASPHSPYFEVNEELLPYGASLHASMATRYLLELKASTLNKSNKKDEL
Method in brief: (§1)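 Recombinant Arabidopsis GST-IAR3 expressed in E. coli BL21(DE3) (IPTG 50 µM, overnight at 18 °C) and purified on glutathione-agarose. Substrate at 1 mM was preincubated 5 min at 30 °C in 50 mM Tris-HCl pH 8.0 with 1 mM DTT and 1 mM MnCl2. Reaction started with 15 ng/µl enzyme at 30 °C, sampled up to 5 h (some substrates 7 or 24 h), quenched in MeOH/1% AcOH, cleaned on cartridge, HPLC at 254 nm.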

Oryza sativa [3] = test: Inhibition of seedling elongation in Oryza sativa at 100 uM after 7 days
Spinacia oleracea [4] = test: Inhibition of seed germination in Spinacia oleracea at 100 uM after 24 hrs
Lactuca sativa [5] = test: Inhibition of seed germination in Lactuca sativa at 100 uM after 24 hrs; format: functional
Arabidopsis thaliana [6] = test: Inhibition of seed germination in Arabidopsis thaliana after 24 hrs; format: functional, organism-based
Lactuca sativa [7] = test: Inhibition of seed germination in Lactuca sativa after 24 hrs; format: functional, organism-based
Spinacia oleracea [8] = test: Inhibition of seed germination in Spinacia oleracea at 100 uM after 24 hrs; format: functional
Method in brief: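 Spinach cv. Jiromaru seeds sterilized with EtOH for 5 min and rinsed in running tap water for 2 h. Placed on filter paper wetted with 2 ml test solution in a Petri dish, held 2 days at 5 °C, then germinated 24 h at 22 °C under continuous light. Single-concentration test at 100 µM.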

Arabidopsis thaliana [9] = test: Inhibition of seed germination in Arabidopsis thaliana at 10 uM after 24 hrs; format: functional
Method in brief: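 Arabidopsis Col-0 seeds, 25 per test, sterilized in 70% EtOH for 30 min then EtOH for 1 min. Seeds were soaked in 250 µl test solution and chilled 3 days at 5 °C in the dark, then germinated on filter paper under continuous light for 24 h at 22 °C. Scored as % with emerged radicle; run twice. Single-concentration test at 10 µM.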

Oryza sativa [10] = test: Metabolic stability in Oryza sativa seedling assessed as ABA-d6 release per mg of protein after 4 days by LC-MS; format: ADME, organism-based; conditions: in vivo, 96 h
[11] = Chemical stability of the compound at 25 degC after 7 days; format: physicochemical; conditions: 168 h
Method in brief: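 Compound at 100 µM in 2 ml aqueous solution, prepared as for the rice growth assay, held in a capped glass tube at 25 °C under continuous light for 7 days, then analysed by reverse-phase HPLC.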

[12] = target: T1, IAA-amino acid hydrolase ILR1-like 4 (Arabidopsis thaliana); test: Activity at GST-tagged IAR3 of Arabidopsis thaliana assessed as ABA release per mg of protein after 5 hrs by HPLC
Method in brief: as §1

[13] = target: T1, IAA-amino acid hydrolase ILR1-like 4 (Arabidopsis thaliana); test: Activity at GST-tagged IAR3 of Arabidopsis thaliana assessed as IAA release per mg of protein after 5 hrs by HPLC
Method in brief: as §1

| SMILES | IC50 (Oryza sativa [1]) [µM] | inhibition at 100 µM (Oryza sativa [3]) [%] | further results |
| --- | --- | --- | --- |
| CC1=CC(=O)CC(C)(C)[C@@]1(O)/C=C/C(C)=C\C(=O)N[C@@H](CC(N)=O)C(=O)O | 9.3 | > 80 | Activity [2]: 19 nmol/h/mg |
| CSCC[C@H](NC(=O)/C=C(C)\C=C\[C@@]1(O)C(C)=CC(=O)CC1(C)C)C(=O)O | 16 | > 80 | Activity [2]: 22 nmol/h/mg |
| CC1=CC(=O)CC(C)(C)[C@@]1(O)/C=C/C(C)=C\C(=O)N[C@@H](CC(=O)O)C(=O)O | 6.4 | > 80 | – |
| CC1=CC(=O)CC(C)(C)[C@@]1(O)/C=C/C(C)=C\C(=O)N[C@@H](CCC(=O)O)C(=O)O | – | – | inhibition (Spinacia oleracea [4]): Active |
| CC1=CC(=O)CC(C)(C)[C@@]1(O)/C=C/C(C)=C\C(=O)O [(+)-ABSCISIC ACID] | 2.1 | 100 | inhibition at 100 µM (Lactuca sativa [5]): 100%; IC50 (Arabidopsis thaliana [6]): 0.2 µM; IC50 (Lactuca sativa [7]): 5.7 µM; inhibition at 100 µM (Spinacia oleracea [8]): 100%; inhibition at 10 µM (Arabidopsis thaliana [9]): 100% |
| [2H]C([2H])([2H])C1(C([2H])([2H])[2H])CC(=O)C=C(C)[C@]1(O)/C=C/C(C)=C\C(=O)N[C@H](C)C(=O)O | – | – | Stability (Oryza sativa [10]): Stable |
| CC1=CC(=O)CC(C)(C)[C@@]1(O)/C=C/C(C)=C\C(=O)N[C@@H](CCC(N)=O)C(=O)O | 8.3 | > 80 | inhibition (Spinacia oleracea [4]): Active |
| CC1=CC(=O)CC(C)(C)[C@@]1(O)/C=C/C(C)=C\C(=O)N[C@@H](C)C(=O)O | 7 | > 80 | Stability [11]: Stable; Activity [12]: 310 nmol/h/mg; inhibition (Arabidopsis thaliana [9]): Active |
| C[C@H](NC(=O)Cc1c[nH]c2ccccc12)C(=O)O | – | – | Activity [13]: 2100 nmol/h/mg |
| [2H]C([2H])([2H])C1(C([2H])([2H])[2H])CC(=O)C=C(C)[C@]1(O)/C=C/C(C)=C\C(=O)N[C@@H](C)C(=O)O | – | – | Stability (Oryza sativa [10]): Unstable |
| CC1=CC(=O)CC(C)(C)[C@@]1(O)/C=C/C(C)=C\C(=O)N[C@@H](CO)C(=O)O | 13 | > 80 | – |
| CC1=CC(=O)CC(C)(C)[C@@]1(O)/C=C/C(C)=C\C(=O)NCC(=O)O | 5.7 | > 80 | Activity [12]: 230 nmol/h/mg |
